Series [1] in a line: Immunosuppressive activity in Balb/c mouse B cells assessed as inhibition of LPS-induced cell proliferation at 10^-6 M after 48 hrs by MTT assay. The class given is functional. A digest of the protocol: (§1)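 Spleens taken aseptically from Balb/c mice (18–22 g). Single-cell suspension made in incomplete RPMI, RBCs lysed with Tris-ammonium chloride, cells washed, resuspended in complete RPMI and checked for viability by trypan blue. Cells seeded at 1 × 10⁶ cells/mL. Compounds in DMSO tested at 1×10⁻⁴, 1×10⁻⁵ and 1×10⁻⁶ M, 48 h, 37 °C, 5% CO₂.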
For orientation: Tetrazolium dyes change colour on reduction, which living cells bring about.

Series [2] can be described thus: Cytotoxicity against in Balb/c mouse B cells at 10^-4 M after 48 hrs by MTT assay. The class given is cell-based. The conditions noted are these: 100 µM. In short, it runs like this:
as §1

The nature of series [3]: Immunosuppressive activity in Balb/c mouse B cells assessed as inhibition of LPS-induced cell proliferation at 10^-4 M after 48 hrs by MTT assay. The class given is functional. In short, it runs like this: as §1
Series [4] is described as follows: Cytotoxicity against in Balb/c mouse T cells at 10^-6 M after 48 hrs by MTT assay. The class given is cell-based. The conditions noted are these: t-cell, 1 µM. A digest of the protocol: as §1
The nature of series [5]: Immunostimulant activity in Balb/c mouse B cells assessed as inhibition of LPS-induced cell proliferation at 10^-5 M after 48 hrs by MTT assay. In kind it is functional. In short, it runs like this: as §1
The nature of series [6]: Immunosuppressive activity in Balb/c mouse T cells assessed as inhibition of concanavalin A-induced cell proliferation at 10^-5 M after 48 hrs by MTT assay. The class given is functional. A digest of the protocol:
as §1

Series [7] is described as follows: Cytotoxicity against in Balb/c mouse T cells at 10^-5 M after 48 hrs by MTT assay. In kind it is cell-based. The settings on record: t-cell, 10 µM. In short, it runs like this: as §1
Series [8] in a line: Immunosuppressive activity in Balb/c mouse T cells assessed as inhibition of concanavalin A-induced cell proliferation at 10^-6 M after 48 hrs by MTT assay. In kind it is functional. The conditions noted are these: for inhibition at 1 µM: Mus musculus, Balb/c, T-cell, 48 h. In short, it runs like this:
as §1

Series [9] is described as follows: Cytotoxicity against in Balb/c mouse B cells at 10^-5 M after 48 hrs by MTT assay. In kind it is cell-based. The conditions noted are these: 10 µM. In short, it runs like this:
as §1

Series [10] can be described thus: Immunosuppressive activity in Balb/c mouse T cells assessed as inhibition of concanavalin A-induced cell proliferation at 10^-4 M after 48 hrs by MTT assay. In kind it is functional. In short, it runs like this: as §1
Series [11] in a line: Cytotoxicity against in Balb/c mouse T cells at 10^-4 M after 48 hrs by MTT assay. In kind it is cell-based. The settings on record: t-cell, 100 µM. In short, it runs like this:
as §1

The nature of series [12]: Cytotoxicity against in Balb/c mouse B cells at 10^-6 M after 48 hrs by MTT assay. The settings on record: 1 µM. In kind it is cell-based. In short, it runs like this:
as §1

The nature of series [13]: Immunostimulant activity in Balb/c mouse T cells assessed as inhibition of concanavalin A-induced cell proliferation at 10^-5 M after 48 hrs by MTT assay. In kind it is functional. A digest of the protocol: as §1
Series [14] can be described thus: Immunostimulant activity in Balb/c mouse T cells assessed as inhibition of concanavalin A-induced cell proliferation at 10^-4 M after 48 hrs by MTT assay. The class given is functional. The conditions noted are these: for inhibition at 100 µM: Mus musculus, Balb/c, T-cell, 48 h. A digest of the protocol:
as §1

Series [15] in a line: Immunosuppressive activity in Balb/c mouse B cells assessed as inhibition of LPS-induced cell proliferation at 10^-5 M after 48 hrs by MTT assay. In kind it is functional. In short, it runs like this:
as §1

Series [16] is described as follows: Immunostimulant activity in Balb/c mouse T cells assessed as inhibition of concanavalin A-induced cell proliferation at 10^-6 M after 48 hrs by MTT assay. The class given is functional. In short, it runs like this: as §1
A short description of series [17]: Immunostimulant activity in Balb/c mouse B cells assessed as inhibition of LPS-induced cell proliferation at 10^-4 M after 48 hrs by MTT assay. The class given is functional. A digest of the protocol: as §1
A short description of series [18]: Immunostimulant activity in Balb/c mouse B cells assessed as inhibition of LPS-induced cell proliferation at 10^-6 M after 48 hrs by MTT assay. The class given is functional. A digest of the protocol: as §1

These results are taken from ChEMBL document CHEMBL2311361, “Diminutive effect on T and B-cell proliferation of non-cytotoxic α-santonin derived 1,2,3-triazoles: a report” (Eur J Med Chem, 2013).

Usually inhibition stands for the share of the control response that was lost under treatment.

In the case of `Cc1cc(OCc2cnnn2/C=C/c2ccccc2)c(C)c2c1CC[C@H]1[C@H](C)C(=O)O[C@@H]21`, the inhibition at 1 µM came to 7.69% in series [1] and 95.1% in [8]. The Activity entry in [2], in series [4], in series [7], in series [9], in [11] and in series [12] was “Non-toxic” in each case. Moreover, the inhibition at 100 µM in [3] was determined as 36.8%; in series [10], 95.1%. Besides, the inhibition at 10 µM was determined as 48.7% in series [5] and 95.1% in series [6].
As for `Cc1cc(OCc2cnnn2-c2cc(F)ccc2I)c(C)c2c1CC[C@H]1[C@H](C)C(=O)O[C@@H]21`, the inhibition at 1 µM worked out at 20.8% in series [1] and 21.4% in series [8]. For the same compound, the inhibition at 10 µM worked out at 10.8% in series [13], 24.2% in [15] and 31.4% in series [6]. In addition, the “inhibition (INH)” value in [14] is given as 19.16%; in [8], 17.5%. Moreover, the inhibition at 100 µM worked out at 19.2% in [14] and 14.2% in series [3]. In addition, the Activity entry was “Toxic” in series [2]; “Toxic” in series [4]; “Non-toxic” in series [7]; “Non-toxic” in [9]; “Toxic” in series [11]; “Toxic” in series [12].
In the case of `C#CCOc1cc(C)c2c(c1C)[C@@H]1OC(=O)[C@@H](C)[C@@H]1CC2`, the figures for the inhibition at 1 µM in [1] and in [16] were 29.9% and 24.4%, respectively. Also, the Activity result was “Non-toxic” in [2]; “Toxic” in series [4]; “Non-toxic” in series [7]; “Non-toxic” in series [9]; “Non-toxic” in series [11]; “Toxic” in series [12]. Also, the inhibition at 100 µM in series [3] is 36.8%; in series [10], 12.2%. Besides, the results for the inhibition at 10 µM in series [15] and in [6] were 22.2% and 1.21%, respectively.
In the case of `Cc1cc(O)c(C)c2c1CC[C@H]1[C@H](C)C(=O)O[C@@H]21`, the results for the inhibition at 1 µM in [1] and in series [8] were 23.1% and 20.7%, respectively. In addition, the results for the inhibition at 100 µM in series [14] and in [17] were 80.5% and 18.8%, respectively. For the same compound, the Activity result in [2], in [4], in series [7], in series [9], in [11] and in series [12] was “Non-toxic” in each case. Further, the values for the inhibition at 10 µM in [15] and in series [6] were 23.9% and 24.4%, respectively.
As for `Cc1cc(OCc2cnnn2-c2ccccc2C(F)(F)F)c(C)c2c1CC[C@H]1[C@H](C)C(=O)O[C@@H]21`, the Activity result in series [2], in series [4], in series [7], in series [9], in [11] and in [12] was “Non-toxic” each time. Further, the inhibition at 100 µM in [3] was 11.4%; in [10], 22.9%. For the same compound, the inhibition at 1 µM in [18] turned out to be 62.9%; in [8] it was 7.14%. In addition, the inhibition at 10 µM was determined as 31.4% in [15] and 30% in series [6].
Turning to `Cc1cc(OCc2cnnn2-c2ccc(Cl)nc2)c(C)c2c1CC[C@H]1[C@H](C)C(=O)O[C@@H]21`, the inhibition at 10 µM in series [13] was found to be 12.8%; in [15], 8.57%. Further, the inhibition at 100 µM is 8.57% in series [14] and 75.7% in series [17]. Also, the Activity entry was “Non-toxic” in series [2]; “Toxic” in series [4]; “Non-toxic” in series [7]; “Non-toxic” in series [9]; “Non-toxic” in series [11]; “Toxic” in series [12]. The inhibition at 1 µM in [18] turned out to be 45.7%; in series [8], 20.8%.
With `Cc1cc(OCc2cnnn2-c2ccc(-c3ccccc3)cc2)c(C)c2c1CC[C@H]1[C@H](C)C(=O)O[C@@H]21`, the inhibition at 10 µM in [13] is 63.4%; in [15] it was 3.41%. Moreover, the inhibition at 100 µM in [14] stood at 2.43%; in [17], 15.4%. Further, the Activity result was “Toxic” in series [2]; “Non-toxic” in series [4]; “Non-toxic” in series [7]; “Non-toxic” in [9]; “Toxic” in [11]; “Non-toxic” in [12]. For the same compound, the inhibition at 1 µM in series [16] was 35.4%; in series [18] it was 17.9%.
With `Cc1cc(OCc2cnnn2-c2ccc(Br)c3ccccc23)c(C)c2c1CC[C@H]1[C@H](C)C(=O)O[C@@H]21`, the inhibition at 100 µM came out at 12.8% in series [17] and 10% in series [10]. Also, the Activity result is recorded as “Toxic” in series [2]; “Non-toxic” in [4]; “Toxic” in [7]; “Toxic” in [9]; “Toxic” in [11]; “Non-toxic” in [12]. Besides, the figures for the inhibition at 1 µM in [16] and in series [18] were 30% and 27.1%, respectively. Also, the values for the inhibition at 10 µM in [15] and in series [6] were 17.1% and 48.6%, respectively.
Take `Cc1cc(OCc2cnnn2-c2cc(F)c(F)cc2Br)c(C)c2c1CC[C@H]1[C@H](C)C(=O)O[C@@H]21`: the inhibition at 1 µM was found to be 20% in series [1] and 21.4% in series [16]. Besides, the Activity entry in [2], in series [4], in [7], in series [9], in series [11] and in series [12] was “Toxic” throughout. Also, the inhibition at 100 µM in series [3] turned out to be 7.14%; in [10] it was 15.7%. Also, the inhibition at 10 µM in series [15] came to 21.4%; in [6], 20%.
As to `Cc1cc(OCc2cnnn2-c2ccc3ccccc3c2)c(C)c2c1CC[C@H]1[C@H](C)C(=O)O[C@@H]21`, the values for the inhibition at 10 µM in series [13] and in [15] were 2.43% and 23.1%, respectively. In addition, the inhibition at 100 µM is 13.4% in [14] and 1.7% in series [3]. Besides, the Activity result is “Toxic” in series [2]; “Non-toxic” in [4]; “Non-toxic” in [7]; “Non-toxic” in series [9]; “Toxic” in series [11]; “Non-toxic” in [12]. For the same compound, the inhibition at 1 µM in series [16] was 12.2%; in [18], 7.69%.
Take `CC(=O)Nc1ccc(-n2nncc2COc2cc(C)c3c(c2C)[C@@H]2OC(=O)[C@@H](C)[C@@H]2CC3)cc1`: the inhibition at 1 µM in series [1] was 25%; in series [8], 20%. Besides, the inhibition at 10 µM in series [13] turned out to be 13.3%; in [15] it was 15%. Also, the inhibition at 100 µM in [14] turned out to be 27.5%; in [17], 16.7%. Also, the Activity entry is reported as “Toxic” in [2]; “Toxic” in [4]; “Non-toxic” in series [7]; “Non-toxic” in series [9]; “Toxic” in series [11]; “Toxic” in series [12].
On to `COc1ccc(-n2nncc2COc2cc(C)c3c(c2C)[C@@H]2OC(=O)[C@@H](C)[C@@H]2CC3)cc1OC`, for which the inhibition at 10 µM in [13] came to 15.8%; in series [15] it was 0.85%. In addition, the inhibition at 100 µM was 90.2% in series [14] and 12.8% in [17]. In addition, the Activity entry in series [2] is recorded as “Toxic”; in series [4], “Non-toxic”; in series [7], “Non-toxic”; in series [9] it was “Non-toxic”; in [11], “Toxic”; in series [12] it was “Non-toxic”. Moreover, the inhibition at 1 µM worked out at 75.6% in series [16] and 15.4% in series [18].
